In ChEMBL document CHEMBL1143260, “Substrate specificity and screening of the integral membrane protease Pla” (Bioorg Med Chem Lett, 2008):
Active and inactive are the calls of the source. No cut-off for these calls is given here. Residues, ends and D or L forms follow the SMILES beside them. *: point of attachment. X1 = CN(C)c1ccc(/N=N/c2ccc(C(=O)*)cc2)cc1; EDANS = O=S(=O)(O)c1cccc2c(NCCN*)cccc12

Legend:
[1] = target: Tissue-type plasminogen activator (Homo sapiens) (UniProt P00750); experiment: Hydrolysis activity of plasminogen activator by LC-MS analysis
Outline: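 Peptides were incubated with Pla, and the reaction mixtures were analysed by LC-MS. Cleavage was assigned from product retention time and mass, for example a DABCYL-Arg-OH fragment.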

[2] = target: Tissue-type plasminogen activator (Homo sapiens) (UniProt P00750); experiment: Inhibition of recombinant plasminogen activator assessed as conversion of plasminogen to plasmin in fibrinolytic assay
Outline: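 Fibrin plate functional assay: purified Pla was pre-incubated with the peptide, dissolved in DMSO or water and tested in 2-fold dilutions. Samples were spotted onto an opalescent fibrin film containing plasminogen. No-peptide spots served as controls.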

[3] = target: Urokinase-type plasminogen activator (Homo sapiens) (UniProt P00749); experiment: Inhibition of urokinase-type plasminogen activator
[4] = target: Tissue-type plasminogen activator (Homo sapiens) (UniProt P00750); experiment: Inhibition of purified recombinant plasminogen activator by fluorometric assay
[5] = target: T1, Plasminogen activator (Yersinia pestis) (UniProt P17811); experiment: Inhibition of plasminogen activator in Yersinia pestis by fluorometric assay
T1 sequence (whole entry): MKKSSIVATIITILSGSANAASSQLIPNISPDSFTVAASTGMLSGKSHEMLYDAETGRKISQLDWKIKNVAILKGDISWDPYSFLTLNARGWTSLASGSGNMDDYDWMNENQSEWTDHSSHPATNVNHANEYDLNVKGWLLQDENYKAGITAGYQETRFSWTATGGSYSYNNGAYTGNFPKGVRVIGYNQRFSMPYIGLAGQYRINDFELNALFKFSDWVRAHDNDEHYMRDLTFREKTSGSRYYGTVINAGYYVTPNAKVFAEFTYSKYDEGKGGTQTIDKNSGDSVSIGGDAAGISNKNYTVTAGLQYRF

[6] = target: T1, Plasminogen activator (Yersinia pestis); experiment: Inhibition of plasminogen activator in Yersinia pestis assessed as conversion of plasminogen to plasmin in fibrinolytic assay
Outline: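 Fibrin plate assay. Purified recombinant Pla was pre-incubated with the peptide in 2-fold dilutions (dissolved in DMSO or water), then spotted onto an opalescent fibrin film. Pla converts plasminogen to plasmin, and fibrinolysis appears as a clear spot. Inhibition was judged against spots with no peptide added.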

Chain of Tissue-type plasminogen activator (Homo sapiens) (P00750 36-562 limits assumed): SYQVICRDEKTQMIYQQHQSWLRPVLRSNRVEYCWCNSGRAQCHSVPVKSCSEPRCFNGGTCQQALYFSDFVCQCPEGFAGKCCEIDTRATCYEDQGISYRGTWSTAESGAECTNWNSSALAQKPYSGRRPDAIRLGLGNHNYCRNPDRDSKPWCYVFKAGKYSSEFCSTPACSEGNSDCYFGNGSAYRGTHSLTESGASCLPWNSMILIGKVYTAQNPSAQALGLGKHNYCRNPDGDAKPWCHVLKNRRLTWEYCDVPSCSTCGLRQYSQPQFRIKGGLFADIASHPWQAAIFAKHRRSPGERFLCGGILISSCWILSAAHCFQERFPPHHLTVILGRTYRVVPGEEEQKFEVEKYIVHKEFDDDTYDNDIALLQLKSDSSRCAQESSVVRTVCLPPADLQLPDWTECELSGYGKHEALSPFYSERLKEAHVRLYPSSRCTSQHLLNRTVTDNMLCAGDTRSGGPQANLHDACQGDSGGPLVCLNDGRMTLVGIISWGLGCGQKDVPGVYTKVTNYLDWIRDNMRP

Row | SMILES | Activity [1] | Activity [2] | Activity [3] | Activity [4] | Activity [5] | Activity [6]
1 | CC[C@H](C)[C@H](NC(=O)[C@H](CCCNC(=N)N)NC(=O)[C@H](CCCNC(=N)N)NC(=O)c1ccc(/N=N/c2ccc(N(C)C)cc2)cc1)C(=O)N[C@@H](CC(=O)O)C(=O)NCCNc1cccc2c(S(=O)(=O)O)cccc12 (X1-RRID-{EDANS}) | Active | Active | – | – | – | –
2 | CC[C@H](C)[C@H](NC(=O)[C@H](CCCNC(=N)N)NC(=O)[C@H](CCCNC(=N)N)NC(=O)c1ccc(/N=N/c2ccc(N(C)C)cc2)cc1)C(=O)N[C@@H](CC(N)=O)C(=O)N[C@@H](CCCNC(=N)N)C(=O)N[C@@H](CCC(=O)O)C(=O)NCCNc1cccc2c(S(=O)(=O)O)cccc12 (X1-RRINRE-{EDANS}) | Active | Active | – | – | – | –
3 | CC[C@H](C)[C@H](NC(=O)[C@H](CCCNC(=N)N)NC(=O)[C@H](CCCNC(=N)N)NC(=O)c1ccc(/N=N/c2ccc(N(C)C)cc2)cc1)C(=O)NCCNc1cccc2c(S(=O)(=O)O)cccc12 | Active | Active | – | – | – | –
4 | CN(C)c1ccc(/N=N/c2ccc(C(=O)N[C@@H](CCCNC(=N)N)C(=O)N[C@@H](CCCNC(=N)N)C(=O)O)cc2)cc1 | inactive | inactive | – | – | – | –
5 | CC[C@H](C)[C@H](NC(=O)[C@H](CCCNC(=N)N)NC(=O)[C@H](CCCNC(=N)N)NC(=O)c1ccc(/N=N/c2ccc(N(C)C)cc2)cc1)C(=O)O | Active | inactive | – | – | – | –
6 | CC[C@H](C)[C@H](NC(=O)[C@H](CCCNC(=N)N)NC(=O)[C@H](CCCNC(=N)N)NC(=O)c1ccc(/N=N/c2ccc(N(C)C)cc2)cc1)C(=O)N[C@@H](CC(N)=O)C(=O)N[C@@H](CCCNC(=N)N)C(=O)O (X1-RRINR-OH) | Active | inactive | – | – | – | –
7 | CC[C@H](C)[C@H](NC(=O)[C@H](CCCNC(=N)N)NC(=O)[C@H](CCCNC(=N)N)NC(=O)c1ccc(/N=N/c2ccc(N(C)C)cc2)cc1)C(=O)N[C@@H](CC(N)=O)C(=O)O (X1-RRIN-OH) | Active | inactive | – | – | – | –
8 | CC[C@H](C)[C@H](NC(=O)[C@H](CCCNC(=N)N)NC(=O)[C@H](CCCNC(=N)N)NC(=O)c1ccc(/N=N/c2ccc(N(C)C)cc2)cc1)C(=O)N[C@@H](CC(N)=O)C(=O)N[C@@H](CCCNC(=N)N)C(=O)N[C@@H](CCC(=O)NCCNc1cccc2c(S(=O)(=O)O)cccc12)C(N)=O (X1-RRINRE(EDANS)-NH2) | Active | Active | inactive | Active | Active | Active
